Reference: ChEMBL document CHEMBL1759852, “A comparative study of proapoptotic potential of cyano analogues of boswellic acid and 11-keto-boswellic acid” (Eur J Med Chem, 2011)
Active and inactive are the calls of the source. The rule behind the calls is not given here.

Key:
HL-60 [1] = assay: Cytotoxicity against human HL60 cells after 48 hrs by MTT assay; format: functional, cell-based; conditions: HL-60, 48 h
Method in brief: (§1)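 HL-60 (2 × 10^4/200 μl) or HeLa (1 × 10^4/200 μl) in RPMI-1640/MEM, 10% FCS, 37 °C, 5% CO2; treated 0.1–50 μM for 48 h, DMSO vehicle <0.2%. MTT added final 3 h; formazan dissolved in DMSO, OD 570 nm (reference 620 nm). IC50 as 50% viability versus untreated control; three experiments, CV <10%.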

HeLa = assay: Cytotoxicity against human HeLa cells after 48 hrs by MTT assay; format: functional, cell-based; method in brief: as §1
HL-60 [2] = assay: Induction of apoptosis in human HL60 cells assessed as late apoptotic cells at 4 uM after 6 hrs using Annexin-V-FITC/propidium iodide staining by flow cytometry (reference value: 1%); format: functional
Method in brief: (§2)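 HL-60 cells (1 × 10^6/ml) treated 6 h at varied concentrations; camptothecin 4 μM 6 h positive control. AnnexinV-FITC and propidium iodide staining per kit; FL-1 versus FL-2 flow cytometry with quadrant statistics for apoptotic and necrotic populations; representative of three experiments.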

HL-60 [3] = assay: Induction of apoptosis in human HL60 cells assessed as early apoptotic cells at 0.3 uM after 6 hrs using Annexin-V-FITC/propidium iodide staining by flow cytometry (reference value: 6%); format: functional; method in brief: as §2
HL-60 [4] = assay: Induction of apoptosis in human HL60 cells assessed as nuclear condensation and blebbing at 0.5 to 2 uM after 9 hrs Hoechst 33258 staining by fluorescence microscopy; format: functional, cell-based
Method in brief: (§3)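 HL-60 cells (2 × 10^6/3 ml) treated 9 h, washed twice in PBS, fixed and stained with Hoechst 33258; nuclear morphology and apoptotic bodies examined by inverted fluorescence microscopy.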

HL-60 [5] = assay: Induction of apoptosis in human HL60 cells assessed as early apoptotic cells at 1 uM after 6 hrs using Annexin-V-FITC/propidium iodide staining by flow cytometry (reference value: 6%); format: functional; method in brief: as §2
HL-60 [6] = assay: Induction of apoptosis in human HL60 cells assessed as increase in scattered apoptotic bodies formation at 0.5 uM after 9 hrs using Hoechst 33258 staining by fluorescence microscopy; format: functional, cell-based; method in brief: as §3
HL-60 [7] = assay: Induction of apoptosis in human HL60 cells assessed as late apoptotic cells at 1 uM after 6 hrs using Annexin-V-FITC/propidium iodide staining by flow cytometry (reference value: 1%); format: functional; method in brief: as §2
HL-60 [8] = assay: Induction of apoptosis in human HL60 cells assessed as early apoptotic cells at 2 uM after 6 hrs using Annexin-V-FITC/propidium iodide staining by flow cytometry (reference value: 6%); format: functional; method in brief: as §2
HL-60 [9] = assay: Cell cycle arrest in human HL60 cells assessed as accumulation at sub-G1 phase at 4 uM after 18 hrs by flow cytometry relative to control; format: functional
Method in brief: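 HL-60 cells at 1 × 10^6/ml exposed 18 h; camptothecin 4 μM for 6 h as positive control. Cells pelleted 160 × g 5 min, PBS-washed, fixed in cold 70% alcohol overnight at −20 °C, RNase (400 μg/ml) digested, PI-stained; flow cytometry, hypo-diploid (<2n DNA) sub-G0/G1 fraction scored as apoptotic.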

HL-60 [10] = assay: Induction of apoptosis in human HL60 cells assessed as early apoptotic cells at 4 uM after 6 hrs using Annexin-V-FITC/propidium iodide staining by flow cytometry (reference value: 6%); format: functional; method in brief: as §2
HL-60 [11] = assay: Induction of apoptosis in human HL60 cells assessed as DNA ladder formation at 1 uM after 9 hrs by agarose gel electrophoresis; format: functional, cell-based
Method in brief: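 HL-60 cells (2 × 10^6) treated 9 h; untreated negative control, camptothecin 4 μM positive control. Cells washed in PBS with 10 mM EDTA, lysed, genomic DNA extracted, precipitated, washed in 80% alcohol, dissolved in TE; run on 1.6% agarose at 50 V, ethidium bromide stained for laddering.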

HL-60 [12] = assay: Induction of apoptosis in human HL60 cells assessed as late apoptotic cells at 0.3 uM after 6 hrs using Annexin-V-FITC/propidium iodide staining by flow cytometry (reference value: 1%); format: functional; method in brief: as §2
HL-60 [13] = assay: Induction of apoptosis in human HL60 cells assessed as induction of morphological changes after 9 hrs by scanning electron microscopy; format: functional, cell-based
Method in brief: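 HL-60 seeded 2 × 10^5/ml in medium with 10% FCS, treated at 0.5 and 2 μM (DMSO stock; vehicle-only controls) for 9 h at 37 °C. Fixed 2.5% glutaraldehyde in 0.1 M phosphate pH 7.2 at 4 °C 1 h, post-fixed 1% OsO4 1 h, acetone-dehydrated, critical-point dried, gold-coated; surface ultrastructure by scanning electron microscopy.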

HL-60 [14] = assay: Induction of apoptosis in human HL60 cells assessed as late apoptotic cells at 2 uM after 6 hrs using Annexin-V-FITC/propidium iodide staining by flow cytometry (reference value: 1%); format: functional; method in brief: as §2

Compound | IC50 (HL-60 [1]) [µM] | IC50 (HeLa) [µM] | other results
CCCCOC(=O)[C@]1(C)[C@@H]2CC[C@]3(C)[C@H](C(=O)C=C4[C@@H]5[C@@H](C)[C@H](C)CC[C@]5(C)CC[C@]43C)[C@@]2(C)CC(C#N)[C@@H]1O (stereo partly drawn) | 14 | 30 | –
CCCCOC(=O)[C@]1(C)[C@@H]2CC[C@]3(C)[C@H](CC=C4[C@@H]5[C@@H](C)[C@H](C)CC[C@]5(C)CC[C@]43C)[C@@]2(C)CC(C#N)[C@@H]1O (stereo partly drawn) | > 50 | > 50 | –
CC(=O)O[C@@H]1CC[C@@]2(C)[C@@H](CC[C@]3(C)[C@@H]2CC=C2[C@@H]4[C@@H](C)[C@H](C)CC[C@]4(C)CC[C@]23C)[C@@]1(C)C(=O)O | 10 | 22 | –
CCCCOC(=O)[C@]1(C)[C@@H]2CC[C@]3(C)[C@H](CC=C4[C@@H]5[C@@H](C)[C@H](C)CC[C@]5(C)CC[C@]43C)[C@@]2(C)CC[C@H]1OC(C)=O | 28 | > 50 | –
CCCCOC(=O)[C@@]1(C)C(=O)C(C#N)C[C@]2(C)[C@H]3C(=O)C=C4[C@@H]5[C@@H](C)[C@H](C)CC[C@]5(C)CC[C@@]4(C)[C@]3(C)CC[C@@H]12 (stereo partly drawn) | 11 | 17 | –
CCCCOC(=O)[C@@]1(C)C(=O)C(C#N)=C[C@]2(C)[C@H]3C(=O)C=C4[C@@H]5[C@@H](C)[C@H](C)CC[C@]5(C)CC[C@@]4(C)[C@]3(C)CC[C@@H]12 | 0.67 | 3 | Activity (HL-60 [2]): 1%; Activity (HL-60 [3]): 15%; Activity (HL-60 [4]): Active; Activity (HL-60 [5]): 20%; Activity (HL-60 [6]): Active; Activity (HL-60 [7]): 2%; Activity (HL-60 [8]): 24%; Activity (HL-60 [9]): 96%; Activity (HL-60 [10]): 26%; Activity (HL-60 [11]): Active; Activity (HL-60 [12]): 3%; Activity (HL-60 [13]): Dose-dependent effect; Activity (HL-60 [14]): 1%
CCCCOC(=O)[C@]1(C)[C@@H]2CC[C@]3(C)[C@H](C(=O)C=C4[C@@H]5[C@@H](C)[C@H](C)CC[C@]5(C)CC[C@]43C)[C@@]2(C)CC[C@H]1OC(C)=O | 30 | 40 | –
CC(=O)O[C@@H]1CC[C@@]2(C)[C@@H](CC[C@]3(C)[C@@H]2C(=O)C=C2[C@@H]4[C@@H](C)[C@H](C)CC[C@]4(C)CC[C@]23C)[C@@]1(C)C(=O)O [AKBA] | 11 | 31 | –
C[C@H]1[C@H](C)CC[C@]2(C)CC[C@]3(C)C(=CC(=O)[C@@H]4[C@@]5(C)CC(C(N)=O)[C@H](O)[C@](C)(C(=O)O)[C@@H]5CC[C@]43C)[C@H]12 (stereo partly drawn) | > 50 | > 50 | –
CCCCOC(=O)[C@@]1(C)C(=O)/C(=C\O)C[C@]2(C)[C@H]3C(=O)C=C4[C@@H]5[C@@H](C)[C@H](C)CC[C@]5(C)CC[C@@]4(C)[C@]3(C)CC[C@@H]12 | 5 | > 50 | –
CCCCOC(=O)[C@@]1(C)c2oncc2C[C@@]2(C)[C@H]1CC[C@]1(C)[C@@H]2CC=C2[C@@H]3[C@@H](C)[C@H](C)CC[C@]3(C)CC[C@]21C | 50 | 50 | –
CCCCOC(=O)[C@@]1(C)[C@H](O)CC[C@@]2(C)[C@H]1CC[C@]1(C)[C@@H]2CC=C2[C@@H]3[C@@H](C)[C@H](C)CC[C@]3(C)CC[C@]21C | > 50 | > 50 | –
C[C@H]1[C@H](C)CC[C@]2(C)CC[C@]3(C)C(=CC[C@@H]4[C@@]5(C)CC[C@@H](O)[C@](C)(C(=O)O)[C@@H]5CC[C@]43C)[C@H]12 [BOSWELLIC ACID] | 24 | 35 | –
C[C@H]1[C@H](C)CC[C@]2(C)CC[C@]3(C)C(=CC(=O)[C@@H]4[C@@]5(C)CC(C(N)=O)[C@H](O)[C@](C)(N=C=O)[C@@H]5CC[C@]43C)[C@H]12 (stereo partly drawn) | 24 | 45 | –
C[C@H]1[C@H](C)CC[C@]2(C)CC[C@]3(C)C(=CC[C@@H]4[C@@]5(C)CC(C(N)=O)[C@H](O)[C@](C)(C(=O)O)[C@@H]5CC[C@]43C)[C@H]12 (stereo partly drawn) | > 50 | > 50 | –
C[C@H]1[C@H](C)CC[C@]2(C)CC[C@]3(C)C(=CC[C@@H]4[C@@]5(C)CC(C(N)=O)[C@H](O)[C@](C)(N=C=O)[C@@H]5CC[C@]43C)[C@H]12 (stereo partly drawn) | > 50 | > 50 | –
CCCCOC(=O)[C@@]1(C)C(=O)C(C#N)C[C@]2(C)[C@H]3CC=C4[C@@H]5[C@@H](C)[C@H](C)CC[C@]5(C)CC[C@@]4(C)[C@]3(C)CC[C@@H]12 (stereo partly drawn) | 14 | 35 | –
CCCCOC(=O)[C@@]1(C)C(=O)CC[C@]2(C)[C@H]3CC=C4[C@@H]5[C@@H](C)[C@H](C)CC[C@]5(C)CC[C@@]4(C)[C@]3(C)CC[C@@H]12 | > 50 | > 50 | –
CCCCOC(=O)[C@@]1(C)[C@H](O)CC[C@@]2(C)[C@H]1CC[C@]1(C)[C@@H]2C(=O)C=C2[C@@H]3[C@@H](C)[C@H](C)CC[C@]3(C)CC[C@]21C | 34 | 50 | –
CCCCOC(=O)[C@@]1(C)c2oncc2C[C@@]2(C)[C@H]1CC[C@]1(C)[C@@H]2C(=O)C=C2[C@@H]3[C@@H](C)[C@H](C)CC[C@]3(C)CC[C@]21C | 33 | > 50 | –
CCCCOC(=O)[C@@]1(C)C(=O)/C(=C\O)C[C@]2(C)[C@H]3CC=C4[C@@H]5[C@@H](C)[C@H](C)CC[C@]5(C)CC[C@@]4(C)[C@]3(C)CC[C@@H]12 | 33 | 44 | –
CCCCOC(=O)[C@@]1(C)C(=O)CC[C@]2(C)[C@H]3C(=O)C=C4[C@@H]5[C@@H](C)[C@H](C)CC[C@]5(C)CC[C@@]4(C)[C@]3(C)CC[C@@H]12 | > 50 | > 50 | –
C[C@H]1[C@H](C)CC[C@]2(C)CC[C@]3(C)C(=CC(=O)[C@@H]4[C@@]5(C)CC[C@@H](O)[C@](C)(C(=O)O)[C@@H]5CC[C@]43C)[C@H]12 [11-KETO BOSWELLIC ACID] | 32 | 50 | –
C[C@H]1[C@H](C)CC[C@]2(C)CC[C@]3(C)C(=CC(=O)[C@@H]4[C@@]5(C)CC(C(N)=O)[C@H](O)[C@](C)(N)[C@@H]5CC[C@]43C)[C@H]12 (stereo partly drawn) | > 50 | > 50 | –
C[C@H]1[C@H](C)CC[C@]2(C)CC[C@]3(C)C(=CC[C@@H]4[C@@]5(C)CC(C(N)=O)[C@H](O)[C@](C)(N)[C@@H]5CC[C@]43C)[C@H]12 (stereo partly drawn) | 37 | > 50 | –
